This experiment has as its target T1, Histone deacetylase 11 (Homo sapiens, UniProt Q96DB2).
T1 sequence (Q96DB2 whole entry): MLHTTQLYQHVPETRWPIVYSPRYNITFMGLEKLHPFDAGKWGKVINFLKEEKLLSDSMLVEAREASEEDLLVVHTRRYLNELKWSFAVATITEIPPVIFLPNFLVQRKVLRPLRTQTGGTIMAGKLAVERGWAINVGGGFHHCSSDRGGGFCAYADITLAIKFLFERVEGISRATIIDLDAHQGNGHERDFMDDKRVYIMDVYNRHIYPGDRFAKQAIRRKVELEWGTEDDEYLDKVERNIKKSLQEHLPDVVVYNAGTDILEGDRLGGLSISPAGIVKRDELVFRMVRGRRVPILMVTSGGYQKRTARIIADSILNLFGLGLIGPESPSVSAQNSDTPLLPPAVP
Nature of the experiment: Inhibition of full length human HDAC11 using FAM-labeled acetylated peptide as substrate by electrophoretic mobility shift assay. Put shortly: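 Full-length human HDAC isoform enzymatic assay by electrophoretic mobility shift, using a FAM-labelled acetylated peptide substrate. […] Values are the mean of duplicate experiments with 95% confidence intervals.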
A general note: In EMSA bound probe runs differently from free probe, usually more slowly.

A word on the IC50: it is the midpoint of a concentration-inhibition curve.

In the case of `O=C(NO)c1ccc(CN(Cc2cccnc2)S(=O)(=O)c2cc(F)c(F)c(F)c2F)cc1`, the IC50 was above 1000 nM.

Source of the values: BindingDB's records for doi:10.1021/acs.jmedchem.0c01922 (University of Toronto Mississauga, 2021).
